Assay results of several laboratories.
Lines come from different studies, so protocols differ.
Action: inhibitor
EGFR L858R/T790M: Epidermal growth factor receptor (EGFR, Homo sapiens, UniProt P00533, L858R/T790M)
EGFR: Epidermal growth factor receptor (EGFR, Homo sapiens, UniProt P00533)
EGFR T790M: Epidermal growth factor receptor (EGFR, Homo sapiens, UniProt P00533, T790M)
EGFR L858R: Epidermal growth factor receptor (EGFR, Homo sapiens, UniProt P00533, L858R)

Compound | target | assay | test system | conditions | inhibition
CCC(=O)Nc1cc(Nc2nc(N3CCc4sccc4C3)c3cccnc3n2)c(OC)cc1N1CCOCC1 | EGFR L858R/T790M | enzyme activity, ELISA |  | 0.1 µM | 7.6%
CN1CC(Oc2cnc(C#N)cc2-c2ccn3nc(NC(=O)C4CC4)cc3c2)C1 | EGFR | enzyme activity |  | 1 µM | -1%
C/C=C/C(=O)Nc1cc(Nc2nc(Nc3cnn(C)c3)c3sccc3n2)c(OC)cc1N(C)CCN(C)C | EGFR L858R/T790M | enzyme activity, ELISA |  | 0.1 µM | 18.3%
CC/C(=N\NC(=O)NCc1cccc(O)c1)c1ccc(O)c(C)c1O | Epidermal growth factor receptor (EGFR, Homo sapiens, UniProt P00533, del746-750) | enzyme activity |  | 0.1 µM | -0.6%
C=CC(=O)Nc1cc(Nc2nccc(Nc3cc(Cl)c(F)cc3C(C)(C)O)n2)c(OC)cc1N1CC[C@@H](N(C)C)C1 | EGFR | enzyme activity |  | 1 µM | 76%
COc1cc(N(C)CCN(C)C)c(NC(=O)C=C(C)C)cc1Nc1nc(Nc2cnn(C)c2)c2sccc2n1 | EGFR L858R/T790M | enzyme activity, ELISA |  | 0.1 µM | 25.1%
CNCc1ccc(-c2cc(-c3nc(-c4ccc(S(=O)(=O)C(C)C)cc4)cnc3N)on2)cc1 | EGFR | enzyme activity |  | 0.4 µM | 0%
CNc1cc(Oc2cc(C(=O)Nc3cc(N4CCN(C)CC4)cc(C(F)(F)F)c3)ccc2C)ncn1 | EGFR | target engagement in cells, chemoproteomics | Huh-7 | 1 µM | -15.5%
COc1cc2ncnc(Nc3ccc(Oc4ccccc4)c(C)c3C)c2cc1OC | EGFR T790M | enzyme activity |  | 1 µM | 22%
CCC(=O)Nc1cc(Nc2nc(N3CCc4sccc4C3)c3cccnc3n2)c(OC)cc1N1CCN(CCO)CC1 | EGFR L858R/T790M | enzyme activity, ELISA |  | 0.1 µM | 30.3%
CS(=O)(=O)Nc1cc(-c2ccc3ncnc(Nc4ccc(F)c(Cl)c4)c3c2)cnc1Cl | EGFR | enzyme activity, FRET |  | 10 µM | 90 to 100%
COc1cc2ncnc(Nc3cccc(OCCn4ccnc4[N+](=O)[O-])c3)c2cc1OCCCN1CCOCC1 | EGFR | enzyme activity, FRET |  | 1 µM | 30%
CN(C)C1CCN(CC#Cc2nn(C3CCCC3)c3nc(NCc4ccccc4)ncc23)C1 (stereo not shown) | EGFR | enzyme activity, FRET |  | 1 µM | 7%
COc1cc2ncnc(Nc3ccc(Oc4ccccc4)cc3C)c2cc1OC | EGFR T790M | enzyme activity |  | 1 µM | 50%
COc1cc(-c2cc(-c3ccc(N4CCNCC4)cc3)cnc2N)cc(OC)c1OC | EGFR T790M | enzyme activity |  | 1 µM | 4%
COc1cc(N(C)CCN(C)C)c(NC(=O)C=C(C)C)cc1Nc1nc(N2CCc3sccc3C2)c2sccc2n1 | EGFR L858R/T790M | enzyme activity, ELISA |  | 0.1 µM | 19.5%
O=C(CSc1nc2nccnc2c(=O)n1CCc1ccccc1)Nc1nccs1 | EGFR L858R | enzyme activity |  | 10 µM | 1%
C=CC(=O)Nc1cc(Nc2nc(N3CCc4sccc4C3)c3cccnc3n2)c(OC)cc1N1CCN(CC)CC1 | EGFR L858R/T790M | enzyme activity, ELISA |  | 0.1 µM | 23.4%
COc1cc2c(Nc3cccc(OCCn4ccnc4[N+](=O)[O-])c3)ncnc2cc1OCCCN1CCOCC1 | EGFR | enzyme activity, FRET |  | 1 µM | 24%
CSc1nc(C)c(-c2ccnc(Nc3ccc(N4CCOCC4)cc3)c2)[nH]1 | EGFR | cell-free assay |  | 10 µM | 56.6%
C=C(Cl)C(=O)Nc1cc(Nc2nc(N3CCCC3)c3sccc3n2)c(OC)cc1N(C)CCN(C)C | EGFR L858R/T790M | enzyme activity, ELISA |  | 0.1 µM | 12.7%
CS(=O)(=O)Nc1cccc(-c2csc(NC(=O)CSc3nc4nccnc4c(=O)n3CCc3ccccc3)n2)c1 | EGFR L858R | enzyme activity |  | 10 µM | -1%
